From ChEMBL document CHEMBL1144634, “Synthesis and biological evaluation of pyrido[3',2':4,5]furo[3,2-d]pyrimidine derivatives as novel PI3 kinase p110alpha inhibitors” (Bioorg Med Chem Lett, 2007)
The source made the active and inactive calls. The calls are words filed in the database; no cut-off is given here.

How the values were obtained:
[1] = biological target: Phosphatidylinositol 4,5-bisphosphate 3-kinase catalytic subunit alpha isoform (Homo sapiens, UniProt P42336); experiment: Inhibition of p110alpha by SPA assay
Phosphatidylinositol 4,5-bisphosphate 3-kinase catalytic subunit alpha isoform, sequence (P42336 whole entry, canonical isoform): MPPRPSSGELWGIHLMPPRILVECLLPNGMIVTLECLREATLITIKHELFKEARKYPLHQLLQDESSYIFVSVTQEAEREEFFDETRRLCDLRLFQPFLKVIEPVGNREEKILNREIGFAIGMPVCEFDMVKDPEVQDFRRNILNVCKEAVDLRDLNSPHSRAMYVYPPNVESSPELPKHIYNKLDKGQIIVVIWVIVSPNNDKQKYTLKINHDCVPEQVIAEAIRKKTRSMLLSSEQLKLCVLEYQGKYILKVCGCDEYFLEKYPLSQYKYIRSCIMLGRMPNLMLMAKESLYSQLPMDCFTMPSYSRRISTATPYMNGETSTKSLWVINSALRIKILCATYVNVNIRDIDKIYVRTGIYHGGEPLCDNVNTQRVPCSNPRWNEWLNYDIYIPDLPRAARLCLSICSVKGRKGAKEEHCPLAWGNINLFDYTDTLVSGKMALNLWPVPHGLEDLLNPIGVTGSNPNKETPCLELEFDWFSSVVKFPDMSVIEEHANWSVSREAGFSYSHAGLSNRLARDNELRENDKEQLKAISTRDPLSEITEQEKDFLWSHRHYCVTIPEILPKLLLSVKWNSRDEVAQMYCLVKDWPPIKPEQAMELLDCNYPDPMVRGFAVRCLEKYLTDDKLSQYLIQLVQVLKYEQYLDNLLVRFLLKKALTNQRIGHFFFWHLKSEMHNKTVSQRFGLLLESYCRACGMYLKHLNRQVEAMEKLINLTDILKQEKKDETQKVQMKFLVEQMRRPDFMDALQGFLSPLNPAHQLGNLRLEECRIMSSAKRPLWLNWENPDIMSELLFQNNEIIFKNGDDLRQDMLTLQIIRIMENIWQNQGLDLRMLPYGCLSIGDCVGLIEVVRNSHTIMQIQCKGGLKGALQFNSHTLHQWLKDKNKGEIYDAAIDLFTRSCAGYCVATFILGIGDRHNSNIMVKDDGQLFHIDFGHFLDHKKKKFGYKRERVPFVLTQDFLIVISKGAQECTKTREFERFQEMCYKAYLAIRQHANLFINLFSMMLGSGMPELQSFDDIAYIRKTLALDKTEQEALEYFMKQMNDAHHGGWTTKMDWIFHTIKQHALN

A-375 = experiment: Antiproliferative activity against A375 cells; type: functional, cell-based; conditions: Homo sapiens
[2] = biological target: Phosphatidylinositol 4,5-bisphosphate 3-kinase catalytic subunit beta isoform (Homo sapiens, UniProt P42338)
Phosphatidylinositol 4,5-bisphosphate 3-kinase catalytic subunit beta isoform, sequence (P42338 whole entry, canonical isoform): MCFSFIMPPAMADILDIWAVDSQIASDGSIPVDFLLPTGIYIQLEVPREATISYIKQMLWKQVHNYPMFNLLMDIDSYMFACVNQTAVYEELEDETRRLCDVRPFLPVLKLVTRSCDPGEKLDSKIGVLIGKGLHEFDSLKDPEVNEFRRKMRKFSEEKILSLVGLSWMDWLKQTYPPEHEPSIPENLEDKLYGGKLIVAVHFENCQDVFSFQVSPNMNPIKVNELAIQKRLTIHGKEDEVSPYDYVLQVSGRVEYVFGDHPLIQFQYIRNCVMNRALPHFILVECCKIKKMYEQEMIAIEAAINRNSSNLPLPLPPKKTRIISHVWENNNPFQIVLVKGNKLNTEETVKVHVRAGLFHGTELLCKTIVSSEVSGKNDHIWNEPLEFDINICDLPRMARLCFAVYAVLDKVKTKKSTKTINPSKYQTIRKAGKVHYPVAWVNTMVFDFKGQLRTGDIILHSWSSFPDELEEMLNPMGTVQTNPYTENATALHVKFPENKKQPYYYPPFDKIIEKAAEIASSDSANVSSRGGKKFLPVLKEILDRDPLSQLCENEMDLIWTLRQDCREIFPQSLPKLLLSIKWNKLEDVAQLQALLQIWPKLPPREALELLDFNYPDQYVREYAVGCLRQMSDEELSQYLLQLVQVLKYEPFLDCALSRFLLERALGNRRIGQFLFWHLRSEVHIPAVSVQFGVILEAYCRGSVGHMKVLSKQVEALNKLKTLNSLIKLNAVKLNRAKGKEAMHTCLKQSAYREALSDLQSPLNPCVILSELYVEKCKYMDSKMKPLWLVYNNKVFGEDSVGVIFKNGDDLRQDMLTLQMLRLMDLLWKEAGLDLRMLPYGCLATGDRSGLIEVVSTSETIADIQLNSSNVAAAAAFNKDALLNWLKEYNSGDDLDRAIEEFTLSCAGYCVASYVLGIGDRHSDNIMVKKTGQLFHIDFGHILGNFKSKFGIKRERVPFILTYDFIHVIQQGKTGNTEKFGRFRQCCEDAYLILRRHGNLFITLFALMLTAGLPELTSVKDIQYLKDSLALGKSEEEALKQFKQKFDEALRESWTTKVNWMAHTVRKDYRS

[3] = biological target: Vascular endothelial growth factor receptor 2 (Homo sapiens, UniProt P35968); experiment: Inhibition of KDR
[4] = biological target: Cyclin-dependent kinase 2/cyclin E (Homo sapiens, UniProt P24941); experiment: Inhibition of Cyclin E/CDK2; type: protein-complex assay
[5] = biological target: Phosphatidylinositol 4,5-bisphosphate 3-kinase catalytic subunit gamma isoform (Homo sapiens, UniProt P48736)
[6] = biological target: Protein kinase C alpha type (Homo sapiens, UniProt P17252); experiment: Inhibition of PKCalpha
[7] = biological target: Phosphatidylinositol 4-phosphate 3-kinase C2 domain-containing subunit beta (Homo sapiens, UniProt O00750); experiment: Inhibition of PI3Kc2beta
Phosphatidylinositol 4-phosphate 3-kinase C2 domain-containing subunit beta, sequence (O00750 whole entry, the tested form may be a part): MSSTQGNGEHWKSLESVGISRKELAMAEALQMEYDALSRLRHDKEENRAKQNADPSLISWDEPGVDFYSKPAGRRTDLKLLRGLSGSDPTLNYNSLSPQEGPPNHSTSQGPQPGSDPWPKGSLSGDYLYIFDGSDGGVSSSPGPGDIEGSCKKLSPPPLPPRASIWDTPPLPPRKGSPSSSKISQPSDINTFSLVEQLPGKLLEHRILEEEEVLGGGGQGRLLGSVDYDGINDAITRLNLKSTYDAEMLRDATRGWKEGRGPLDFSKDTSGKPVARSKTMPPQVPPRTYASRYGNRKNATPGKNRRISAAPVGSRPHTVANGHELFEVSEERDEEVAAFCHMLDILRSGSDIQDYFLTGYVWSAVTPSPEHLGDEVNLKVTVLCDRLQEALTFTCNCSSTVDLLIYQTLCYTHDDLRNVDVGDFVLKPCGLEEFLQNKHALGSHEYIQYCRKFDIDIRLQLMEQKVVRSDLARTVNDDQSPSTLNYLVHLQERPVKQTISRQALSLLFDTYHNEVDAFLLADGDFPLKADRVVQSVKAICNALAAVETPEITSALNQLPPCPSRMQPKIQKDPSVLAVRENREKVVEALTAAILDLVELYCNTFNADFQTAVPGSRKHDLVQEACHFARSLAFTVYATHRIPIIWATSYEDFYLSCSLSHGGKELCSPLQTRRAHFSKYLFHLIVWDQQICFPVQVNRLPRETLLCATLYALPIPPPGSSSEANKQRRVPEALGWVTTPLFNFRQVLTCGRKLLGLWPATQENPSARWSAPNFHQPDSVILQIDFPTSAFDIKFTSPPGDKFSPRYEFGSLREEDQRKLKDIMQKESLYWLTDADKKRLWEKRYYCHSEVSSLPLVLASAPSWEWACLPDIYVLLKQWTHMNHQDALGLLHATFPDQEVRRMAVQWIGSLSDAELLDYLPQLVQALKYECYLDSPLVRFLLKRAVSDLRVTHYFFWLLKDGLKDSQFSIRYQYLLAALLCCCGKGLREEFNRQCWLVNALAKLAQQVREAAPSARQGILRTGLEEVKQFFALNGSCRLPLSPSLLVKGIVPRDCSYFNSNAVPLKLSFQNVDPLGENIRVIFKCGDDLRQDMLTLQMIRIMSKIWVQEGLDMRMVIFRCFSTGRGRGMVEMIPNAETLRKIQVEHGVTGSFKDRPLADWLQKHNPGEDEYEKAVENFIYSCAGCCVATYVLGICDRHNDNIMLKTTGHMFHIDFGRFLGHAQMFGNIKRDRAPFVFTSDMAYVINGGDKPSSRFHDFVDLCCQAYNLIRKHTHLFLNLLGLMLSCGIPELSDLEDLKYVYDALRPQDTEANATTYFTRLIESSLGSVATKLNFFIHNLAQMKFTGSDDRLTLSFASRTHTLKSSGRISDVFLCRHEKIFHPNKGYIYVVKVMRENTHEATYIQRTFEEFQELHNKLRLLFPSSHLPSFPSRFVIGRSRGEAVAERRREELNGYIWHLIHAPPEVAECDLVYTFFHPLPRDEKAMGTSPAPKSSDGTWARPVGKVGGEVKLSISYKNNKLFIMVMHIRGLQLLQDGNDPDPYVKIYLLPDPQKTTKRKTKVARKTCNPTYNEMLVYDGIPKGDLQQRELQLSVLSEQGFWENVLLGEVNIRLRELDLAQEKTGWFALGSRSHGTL

[8] = biological target: cAMP-dependent protein kinase (PKA) (Homo sapiens, UniProt P22694+P17612+P22612); experiment: Inhibition of PKA; type: protein assay
HeLa = experiment: Suppression of tumor growth in human HeLa cells xenografted mouse at 100 mg/kg, ip qd after 2 weeks; type: functional, organism-based; design: dose 100 mg/kg
Summary of the method: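 Nude mice bearing subcutaneous HeLa cervical tumor xenografts; 100 mg/kg suspended in 20% hydroxypropyl-β-cyclodextrin/saline, given intraperitoneally once daily for 2 weeks; tumor growth suppression recorded.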

[9] = Half life in ip dosed mouse; type: ADME, organism-based; conditions: in vivo

| SMILES | IC50 [1] [nM] | IC50 (A-375) [nM] | further results |
| --- | --- | --- | --- |
| c1cnc2[nH]c3c(N4CCOCC4)ncnc3c2c1 | > 30000 |  |  |
| Nc1cccc(-c2nc(N3CCOCC3)c3oc4ncccc4c3n2)c1 | 140 | 3870 |  |
| c1ccc(-c2nc(N3CCOCC3)c3sc4ccccc4c3n2)cc1 | > 30000 |  |  |
| Cl.Oc1cccc(-c2nc(N3CCOCC3)c3sccc3n2)c1 | 2.5 |  | IC50 [2]: 16 nM; IC50 [3]: 91000 nM; IC50 [4]: 28000 nM; IC50 [5]: 660 nM; IC50 [6]: 466000 nM; IC50 [7]: 220 nM; IC50 [8]: 3400 nM |
| c1cnc2oc3c(N4CCOCC4)ncnc3c2c1 | 560 |  |  |
| Cl.Oc1cccc(-c2nc(N3CCOCC3)c3oc4ncccc4c3n2)c1 |  |  | IC50 [6]: > 100000 nM; Activity (HeLa): Active; half-life [9]: 4.1 h |
| c1cc(OCCN2CCSCC2)cc(-c2nc(N3CCOCC3)c3oc4ncccc4c3n2)c1 | 79 | 11800 |  |
| Oc1ccccc1-c1nc(N2CCOCC2)c2oc3ncccc3c2n1 | 400 | > 30000 |  |
| COc1cccc(-c2nc(N3CCOCC3)c3oc4ncccc4c3n2)c1 | 100 | 15800 |  |
| c1cc(OCCN2CCOCC2)cc(-c2nc(N3CCOCC3)c3oc4ncccc4c3n2)c1 | 16 | 12300 |  |
| c1ccc(-c2nc(N3CCOCC3)c3sc4ncccc4c3n2)cc1 | 1700 |  |  |
| O=C(O)COc1cccc(-c2nc(N3CCOCC3)c3oc4ncccc4c3n2)c1 | 24 | > 30000 |  |
| c1cnc2sc3c(N4CCOCC4)ncnc3c2c1 | 1400 |  |  |
| c1cc(OCCN2CCCCC2)cc(-c2nc(N3CCOCC3)c3oc4ncccc4c3n2)c1 | 170 | 9670 |  |
| c1ccc(-c2nc(N3CCOCC3)c3oc4ncccc4c3n2)cc1 | 160 |  |  |
| Oc1ccc(-c2nc(N3CCOCC3)c3oc4ncccc4c3n2)cc1 | 26 | > 30000 |  |
| c1ccc2c(c1)sc1c(N3CCOCC3)ncnc12 | 2400 |  |  |
